# Measurements published in ChEMBL document CHEMBL1154303, “Cytotoxic and antiplasmodial compounds from the roots of Strophioblachia fimbricalyx” (J Nat Prod, 2009).
# Key:
# [1] = test system: Radical scavenging activity; test: Antioxidant activity assessed as DPPH radical scavenging activity; type: functional
# Summary of the method: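 DPPH radical-scavenging test run per a published method. Activity is expressed in µg/mL, and a positive control substance was included.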
# Plasmodium falciparum = test: Antiplasmodial activity against multidrug-resistant Plasmodium falciparum K1 assessed as [G-3H]hypoxanthine uptake after 24 hrs by scintillation counting; type: functional, organism-based; details: K1, 24 h
# Summary of the method: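 Microculture radioisotope technique on the multidrug-resistant K1 strain of P. falciparum; activity reported in µg/mL.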
# KB = test: Cytotoxicity against human KB cells by SRB assay; type: functional, cell-based
# MCF7 = test: Cytotoxicity against human MCF7 cells by SRB assay; type: functional, cell-based
# Vero = test: Cytotoxicity against african green monkey Vero cells by SRB assay; type: cell-based; details: Chlorocebus sabaeus
# NCI-H187 = test: Cytotoxicity against human NCI-H187 cells by SRB assay; type: functional, cell-based
SMILES,IC50 [1],IC50 (Plasmodium falciparum),IC50 (KB),IC50 (MCF7),IC50 (Vero),IC50 (NCI-H187)
Cc1cc(C(C)(C)C)c(O)c(C(C)(C)C)c1 [BUTYLATED HYDROXYTOLUENE],18.8 µg/mL,–,–,–,–,–
COC1=Cc2c(cc(OC)c3cc(C)c(OC)cc23)C(C)(C)C1=O [TRIGONOSTEMONE],> 100 µg/mL,> 20 µg/mL,> 5 µg/mL,> 5 µg/mL,> 20 µg/mL,> 5 µg/mL
COc1cc2c(cc1C)c(OC)cc1cc(C)c(=O)c(OC)cc12,> 100 µg/mL,3.2 µg/mL,4 µg/mL,> 5 µg/mL,> 20 µg/mL,> 5 µg/mL
COc1cc2c(cc1C)c(OC)cc1cc(C)c(=O)cc(OC)c12,> 100 µg/mL,> 20 µg/mL,3.9 µg/mL,> 5 µg/mL,> 20 µg/mL,> 5 µg/mL
COC1=Cc2c(cc(O)c3cc(C)c(OC)cc23)C(C)(C)C1=O,29.1 µg/mL,2.7 µg/mL,0.8 µg/mL,2.9 µg/mL,3.1 µg/mL,0.8 µg/mL
Cc1c2ccncc2c(C)c2c1[nH]c1ccccc12 [ELLIPTECINE],–,–,0.48 µg/mL,–,0.48 µg/mL,0.44 µg/mL
COc1cccc2c1C(=O)c1c(O)c3c(c(O)c1C2=O)C[C@@](O)(C(=O)CO)C[C@@H]3O[C@H]1C[C@H](N)[C@H](O)[C@H](C)O1 [DOXORUBICIN],–,–,0.13 µg/mL,–,–,0.04 µg/mL
C[C@H]1[C@@H](O)O[C@@H]2O[C@@]3(C)CC[C@H]4[C@H](C)CC[C@@H]1[C@@]24OO3 [ARTENIMOL],–,0.004 µg/mL,–,–,–,–
